Consider four compounds from ChEMBL document CHEMBL2010762, “Synthesis of novel 9-O-N-aryl/aryl-alkyl amino carbonyl methyl substituted berberine analogs and evaluation of DNA binding aspects” (Bioorg Med Chem, 2012).

Active and inactive are the calls of the source. No cut-off for these calls is given here.

Format in all cases: nucleic-acid assay
Common to all, as to conditions: Bos taurus

Assay [1] relates to Nucleic Acid. Nature of the assay: Binding affinity to calf thymus DNA assessed as change in melting temperature by thermal denaturation assay. The gist of the method: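 CT DNA alone or with alkaloid, 10 mM citrate-phosphate buffer pH 7.0. Absorbance at 260 nm was followed while heating from 20 to 100 °C at 0.5 °C/min in 1 cm quartz cuvettes. ΔTm was taken at saturation.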

Assay [2] concerns Nucleic Acid. In words: Binding affinity to calf thymus DNA in citrate-phosphate buffer at pH 7 assessed as change in viscosity by hydrodynamic method. The gist of the method:
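Relative viscosity of CT DNA in 10 mM CP buffer pH 7.0 at 20 °C with increasing alkaloid (varying D/P), mixed by slow nitrogen bubbling. Flow times were measured in triplicate to 0.01 s. Contour length increase (L/Lo) was plotted against r.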

The subject of assay [3] is Nucleic Acid. In words: Binding affinity to calf thymus DNA assessed as fluorescence quenching by fluorescence spectroscopy analysis. A digest of the protocol: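 Ferrocyanide quenching of alkaloid fluorescence, free and bound to CT DNA, at constant P/D (base pair/alkaloid). KCl and K4[Fe(CN)6] solutions were mixed in different ratios at fixed total ionic strength in 10 mM CP buffer pH 7.0. Intensity was read against rising ferrocyanide. Stern–Volmer quenching constant (Ksv). At least four measurements were averaged per set.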

Assay [4] relates to Nucleic Acid. Nature of the assay: Binding affinity to calf thymus DNA in citrate-phosphate buffer at pH 7 by circular dichroism spectral analysis. A digest of the protocol:
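CD spectra of CT DNA titrated with increasing alkaloid in 10 mM CP buffer pH 7.0 at 20 °C. Output is molar ellipticity, [θ] = [θ]obs/10lC.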
(CD spectra are sensitive to the conformation of chiral molecules.)

Usually ΔTm stands for the change in melting temperature against a reference sample.

Turning to `COc1ccc2cc3[n+](cc2c1OCC(=O)NCCc1ccccc1)CCc1cc2c(cc1-3)OCO2.[Cl-]`, the ΔTm with Nucleic Acid [1] was 12 °C. In addition, the result with Nucleic Acid [2] was Active. In addition, the KSV in the assay with Nucleic Acid [3] stood at 37 M⁻¹.
Turning to `COc1ccc2cc3[n+](cc2c1OCC(=O)Nc1ccccc1)CCc1cc2c(cc1-3)OCO2.[Cl-]`, in the assay with Nucleic Acid [1], the ΔTm is 15.5 °C. The result with Nucleic Acid [2] and in the assay with Nucleic Acid [4] was Active. The KSV in the assay with Nucleic Acid [3] was 57 M⁻¹.
Take `COc1ccc2cc3[n+](cc2c1OC)CCc1cc2c(cc1-3)OCO2.[Cl-]` [BERBERINE CHLORIDE]: the ΔTm in the assay with Nucleic Acid [1] worked out at 9 °C. Further, the result in the assay with Nucleic Acid [2] and with Nucleic Acid [4] was Active. The KSV in the assay on Nucleic Acid [3] amounted to 90 M⁻¹.
As to `COc1ccc2cc3[n+](cc2c1OCC(=O)NCc1ccccc1)CCc1cc2c(cc1-3)OCO2.[Cl-]`, the ΔTm in the assay with Nucleic Acid [1] was found to be 14 °C. In the assay on Nucleic Acid [2], the result was Active. Also, the KSV with Nucleic Acid [3] came out at 48 M⁻¹.
